# From PubChem BioAssay
# Sampled rows, rich in hits. Any-hit rate of the full collection: about 4.9%.
# STAT1 activator: increases IFN-gamma driven STAT1 reporter signal; NIH 3T3 STAT1-luciferase reporter, luminescence; 100% = IFN-gamma alone, no compound; activation (% of control), % at 5.5 µM; hit rate 2.6% among 200,000; AID 932;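 active means activation above the screen-wide mean activation plus 3 SD, cut at about 130% in these data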;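 further: raw ratio to IFN-gamma control signal so 100% means no change and 0% no light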
# STAT1 blocker: inhibitors of IFN-gamma induced STAT1 signaling | NIH 3T3 STAT1-luciferase reporter, luminescence | inhibition, % at 5.5 µM | hit rate 0.35% among 200,000 | AID 920;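 active means inhibition above a set limit, the mean inhibition across all tested compounds plus 3 SD, cut at about 34% in these data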;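 further: 0% = IFN-gamma with DMSO and 100% = IFN-gamma with 300 µM nifuroxazide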
# STAT3 blocker: reduces IL-6 driven STAT3 reporter signal; U3A cells, IL-6 STAT3-luciferase reporter, luminescence; host cell line lacks STAT1; inhibition, % at 5.5 µM; hit rate 0.89% among 190,000;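 active means inhibition above the mean inhibition across all screened compounds plus 3 SD, cut at about 44% in these data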;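 further: 0% = DMSO only wells and 100% = 100 µM nifuroxazide control wells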
# FLuc act counter: affects firefly luciferase, flagging false hits in luciferase stimulation screens | P08659 | ATPlite luciferase biochemical, luminescence, 10 min; 0 = ATP-free wells, 1 = DMSO control | activation factor at 10 µM | 200,000 tested, under 10 active | AID 1027;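 active means luciferase activation factor, scaled between plate controls, of at least 2 with compound at 10 µM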
# Target sequence (P08659 whole entry, looked up): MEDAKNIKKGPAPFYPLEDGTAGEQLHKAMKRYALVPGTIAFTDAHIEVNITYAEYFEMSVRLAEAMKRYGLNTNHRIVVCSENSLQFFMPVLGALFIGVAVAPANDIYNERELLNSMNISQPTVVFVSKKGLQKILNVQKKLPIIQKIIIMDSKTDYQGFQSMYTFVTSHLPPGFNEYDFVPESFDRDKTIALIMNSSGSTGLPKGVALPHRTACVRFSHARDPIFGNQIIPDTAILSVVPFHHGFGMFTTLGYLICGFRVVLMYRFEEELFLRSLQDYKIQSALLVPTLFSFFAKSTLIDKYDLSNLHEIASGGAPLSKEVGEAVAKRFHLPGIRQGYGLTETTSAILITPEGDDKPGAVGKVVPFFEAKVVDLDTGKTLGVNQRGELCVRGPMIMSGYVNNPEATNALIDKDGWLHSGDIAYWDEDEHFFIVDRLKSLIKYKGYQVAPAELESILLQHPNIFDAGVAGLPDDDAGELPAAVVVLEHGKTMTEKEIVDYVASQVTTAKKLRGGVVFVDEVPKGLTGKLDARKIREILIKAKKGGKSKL
#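 Assay system – cell-free luciferase reagent · Medium – PBS-based ATP solution · Dosing – test compounds dosed from 2 mM stocks in 100% DMSO · Timing – 10 min, room temperature · Technique – light output (luminescence) · Measure – luminescence gain marking luciferase activators · Controls – No-ATP low control, compound-free enzyme-plus-ATP high control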
# FLuc inhib CS: inhibits firefly luciferase, flagging false hits in luciferase inhibition screens | inhibition, % at 10 µM | ATPLite firefly luciferase biochemical luminescence, 10 min | hit rate 1.5% among 200,000 | P08659;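 active means inhibition above about 50% when tested at 10 µM, limit read from the data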
# STAT3 activator: activators of IL-6 induced STAT3 signaling; activation (% of control), % at 5.6 µM; U3A cells, IL-6 STAT3-luciferase reporter, luminescence; 100% = signal with IL-6 EC80 alone; hit rate 0.91% among 190,000; AID 871;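 active means activation above the screen-wide mean of compound activation plus 3 SD, cut at about 130% in these data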;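 further: 0% = background luminescence of wells with medium and substrate only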
#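 Material: STAT3-luciferase reporter U3A cells. Controls: IL-6-treated wells, 100% activation. Read-out: % activation versus median of IL-6-stimulated wells. Probe or stimulus: IL-6 stimulus at 33 ng/mL final. Timing: compound 1 h, then IL-6 6 h at 37 °C. Signal: reporter luminescence signal.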
# * marks the source's active call; other numbers are inactive results; . = not tested or not shown.
SMILES,STAT1 activator,STAT1 blocker,STAT3 blocker,FLuc act counter,FLuc inhib CS,STAT3 activator
CC(=O)n1nc(-c2ccc(C)cc2)nc1NCc1ccco1,126.0,-30.5,7.9,1.1,-7.5,96.1
CC(=O)OC[C@H]1O[C@@H](O/N=C/C[C@@H]2C=C[C@H](OC(C)=O)[C@@H](COC(C)=O)O2)[C@H](OC(C)=O)[C@@H](OC(C)=O)[C@@H]1OC(C)=O,101.4,-1.5,-3.7,1,-1.9,100.7
CCOc1c(Br)cc(C(N)=O)cc1OCc1ccccc1,103.5,-4.0,6.3,1,0.3,98.5
CC(=O)N1CCC(=NNc2ncc(C(F)(F)F)cc2Cl)CC1,105.5,-6.3,-5.7,1,-2.4,108.1
c1ccc2oc(SCc3cn4ccsc4n3)nc2c1,138.4*,-42.1,12.9,0.8,17.5,93.6
C/C(=N\NC(=O)COc1ccccc1[N+](=O)[O-])c1cccs1,144.2*,-47.6,-17.3,0.8,19.0,115.2
O=[N+]([O-])c1cccnc1NCCNc1ncc(C(F)(F)F)cc1Cl,137.2*,-41.3,6.4,1,-3.3,103.3
NS(=O)(=O)c1ccc(N/C=C/C(=O)c2ccc(Br)cc2)cc1,142.6*,-47.7,-2.6,0.9,5.3,104.5
Cc1nc(N)sc1-c1csc(Nc2ccc(Cl)cn2)n1,113.7,-20.9,8.7,1,0.0,95.8
O=C(Nc1ccc(S(=O)(=O)N2CCCCC2)cc1)c1ccncc1,90.3,10.6,25.2,1,-2.8,80.4
Cc1ccc(-c2csc(NC(=O)C3=COCCO3)n2)cc1,135.7*,-39.2,-0.9,1,3.2,96.6
CN1CCN(CC(=O)Nc2nnc(-c3cccs3)s2)CC1,107.3,-8.2,-10.5,1,-4.2,109.3
CCc1ccc(NC(=O)c2onc(C)c2Cl)cc1,143.0*,-47.4,-45.5,0.7,34.1,141.2*
CC(C)(C)[C@H]1C=C(C(N)=O)O[C@@H](OCc2ccc(CO)cc2)C1,102.0,-0.5,.,1,-3.0,.
C(=N\Nc1nc2ccccc2[nH]1)/c1ccccn1,13.5,92.6*,110.7*,0,95.9*,11.8
CCC(C)NC(=O)CN1C(=O)NC2(CCc3ccccc3C2)C1=O (stereo not drawn),104.6,-7.0,3.8,1,-3.6,99.9
Cc1cc(NC(=O)NC(=O)c2cccc(OC(F)(F)C(F)F)c2)n[nH]1,132.5*,-35.2,-23.3,1,1.4,121.5
CC1CCN(C(=O)CSc2nc3ccccc3s2)CC1,131.9*,-34.7,-23.9,1,4.0,123.5
O=C(N=Nc1c(O)[nH]c2ccccc12)c1cccs1,140.7*,-42.9,19.5,0.1,89.3*,89.9
C=CCNc1nc(-c2sc(NC(=O)CC)nc2C)cs1,125.4,-27.8,-37.3,1,0.5,134.8*
CCOC(=O)c1sc2ccccc2c1OC(=O)c1ccc(C)cc1,103.4,-3.7,-10.0,1.1,-5.4,103.9
CC(NC(=O)COC(=O)CC(c1ccccc1)c1ccccc1)c1ccccc1 (stereo not drawn),94.6,5.9,-8.8,1.1,-6.0,106.1
CCCCCC(=O)N/N=C(\C)c1ccccn1,107.7,-8.5,10.0,1,-3.4,100.2
CC(/C=N/NC(=O)Cn1nccc1C)=C\c1ccc(C(C)C)cc1,129.3*,-32.8,-7.9,1,-3.4,109.0
CC(=O)Nc1ccc(S(=O)(=O)Nc2cccc(-c3csc(C)n3)c2)cc1,87.3,14.2,18.5,1.1,-9.9,88.8
SMILES,STAT1 activator,STAT1 blocker,STAT3 blocker,FLuc act counter,FLuc inhib CS,STAT3 activator
Cc1ccc(N(CC(=O)Nc2ccc(-c3nc4ccc(C)cc4s3)cc2)S(C)(=O)=O)cc1,139.7*,-46.7,2.9,0.8,16.9,106.1
CCN(c1ccccc1)S(=O)(=O)c1ccc(Cl)c(NC(=O)CSc2nnc(C)s2)c1,83.3,15.6,5.6,1.1,-6.2,99.3
COC(=O)c1sc(NC(=S)NC(=O)c2ccccc2Cl)nc1C,121.2,-23.7,-5.5,0.3,67.3*,107.0
C/C(=C\C(=O)Nc1nccs1)c1ccccc1,144.2*,-52.1,11.8,0.6,42.7,93.2
N/C(=N\O)c1ccc(NC(=O)c2cccs2)cc1,130.2*,-30.5,-1.5,0.7,27.7,104.9
Cc1ccc(NC(=O)CCCc2nc3ccccc3s2)c(O)c1,94.4,4.7,-24.2,1,0.2,128.5
COc1cccc(C(=O)/C=C/Nc2cc(C)ccc2O)c1,133.9*,-37.1,-24.9,0.4,61.6*,124.5
COc1ccc(/C=C2\SC(=N)N(c3nccs3)C2=O)cc1OC,97.0,3.3,-14.0,0.2,77.3*,113.7
